In the library only some 1.6% were active in any assay of this set; here they are far more common.
Neddylation inh – inhibitors of cullin neddylation, primary screen, biochemical, TR-FRET, uHTS, NAE and Ubc12; 0.58% of 360,000 active; NEDD8-conjugating enzyme Ubc12 (Homo sapiens) + NEDD8-activating enzyme E1 regulatory …; inhibition, % at 25 µM; AID 651699, 2012; in the data active means inhibition above about 36%
ASAP1 GAP inh – inhibitors of human ASAP1 ArfGAP activity, primary screen, biochemical, fluorescence polarization | Arf-GAP with SH3 domain, ANK repeat and PH domain-containing protein 1 (Homo sapiens), … | ASAP1-stimulated ARF1 GTP hydrolysis, GDP FP detection | inhibition, % at 16.5 µM | 0.19% of 360,000 active | AID 624377, 2012; in the data active means inhibition above about 25%
Cardio protect – cardioprotection against H2O2-induced cell death, primary screen, uHTS, H9c2 cells, ATPLite luminescence; protection from H2O2 cell death, % at 20 µM; 0.63% of 360,000 active; H9c2 cardiomyocytes, H2O2 injury protection, 2 h;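 active means compounds giving at least 50% protection of heart cells from peroxide-induced death in the single-dose screen, raw or plate-pattern-corrected value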
ARFGAP1 inh – inhibitors of rat ARFGAP1 GAP activity, primary screen, biochemical, fluorescence polarization, GDP tracer; 0.26% of 360,000 active; AID 651572, 2012; ADP-ribosylation factor GTPase-activating protein 1 (Rattus norvegicus), Q62848; inhibition, % at 16.5 µM; Arfgap1-stimulated ARF1 GTP hydrolysis, GDP FP detection;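 active means inhibition above a per-plate limit, mean inhibition of low control wells plus 3 SD, cut at about 25% in these data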
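system = rat Arfgap1 catalytic domain, aa 1-136 | technique = FP, GDP Alexa 633 tracer displaced from anti-GDP antibody, 620/688 nm | compound = one concentration, 16.5 µM, DMSO 1.26% | medium = HEPES-based buffer, pH 7.5 | timing = compound-enzyme preincubation 20 min, reaction 120 min, detection 60 min, 25 °C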
Neddyl inh conf – blockade of NEDD8 conjugation to cullin – biochemical, TR-FRET, single concentration, confirmation; shares compounds with Neddylation inh; TR-FRET cullin neddylation biochemical assay; calls only at 25 µM; 13% of 1,800 active; AID 652217, 2013; in the data active means inhibition above about 40%;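 further: neddylation substrate is the cullin 1 ring ligase complex with SKP2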
Large screens that a line does not name were inactive (follow-up assays come after a bar, where shown).

CCOC(=O)c1cccc(Nc2ncnc3ccc(C)cc23)c1	Neddylation inh 40.0 | Neddyl inh conf inactive
CCc1nn2c(N(C)CCO)cc(C)nc2c1-c1ccc(F)cc1	Neddylation inh 44 | Neddyl inh conf inactive
COc1cc(NC(=O)c2cc([N+](=O)[O-])ccc2NC(=O)CN2CCN(c3ccccn3)CC2)cc(OC)c1	Cardio protect 54.7
COc1cccc(-c2cnc(C(O)c3c(C)cc(C)cc3C)[nH]2)c1 (stereo not drawn)	none
N#Cc1ccc(/C=C(\C(=O)C(=O)O)c2ccc3ccccc3n2)cc1	Neddylation inh 39.3 | Neddyl inh conf inactive
COc1ccccc1N1CCN(C(=O)c2cc3c(s2)-c2ccccc2OC3)CC1	Neddylation inh 42.8 | Neddyl inh conf inactive
NC(=O)CSc1nnc2ccc(-c3ccc(F)cc3)nn12	Neddylation inh 39 | Neddyl inh conf inactive
O=C(Nc1ccccc1F)c1cc(-c2ccco2)nc2ccccc12	Neddylation inh 45.1
Cc1cc(=O)oc2cc(OCC(=O)N3CC(=O)Nc4ccccc43)c(Cl)cc12	Neddylation inh 40 | Neddyl inh conf inactive
Cc1cc(C)c(NC(=O)CNC(=O)c2cc(C3CC3)nc3c2cnn3C(C)C)c(C)c1	none (not shown: Neddylation inh)
Cc1cccc(NS(=O)(=O)c2ccc(C3CCCCC3)cc2)c1	none
NC(=O)[C@@H]1CCCN1C(=O)[C@H]1O[C@@H](n2ccc(N)nc2=O)[C@H](O)[C@@H]1O	none (no result: Neddylation inh, Cardio protect)
CC(C)CNc1oc(-c2ccccc2Cl)nc1C#N	Neddylation inh 42.2 | Neddyl inh conf inactive
C=CCO[C@H]1CN(C(=O)OC)[C@@H](c2ccccc2Br)C[C@H]1OCC=C	none (no result: Neddylation inh, Cardio protect)
CCN(CC)c1ccc(/C=N/NC(=O)Cc2ccc(OC)c(OC)c2)cc1	Neddylation inh 49.5 | Neddyl inh conf active
CCCc1cc(=O)oc2c(C)c(OC3CCCCC3=O)ccc12 (stereo not drawn)	none
COc1ccc(OCc2cc(C(=O)N3CCCC(CO)C3)no2)c2ccccc12 (stereo not drawn)	none
Cc1occc1C(=O)N/N=C/c1sc(N2CCOCC2)nc1-c1ccccc1	none
COC(=O)[C@]12C[C@H](CC(=O)N3CCCCC3)C(=O)N(Cc3ccccc3)C1=C[C@H](C(C)C)O[C@@H]2C1CC1	none (no result: Neddylation inh, Cardio protect)
COc1ccc(-c2cc3ccc(OCC(N)=O)cc3oc2=O)cc1OC	Neddylation inh 42 | Neddyl inh conf inactive
CCN1CCN(C(=O)CCc2nc3ccccc3c(=O)[nH]2)CC1	none
O=C(Nc1cccnc1Cl)c1cc(-c2cccc(O)c2)on1	Neddylation inh 70 | Neddyl inh conf active
C[C@@H]1CN([C@H](C)CO)C(=O)c2cc(C#C[C@@H](C)O)cnc2O[C@H]1CN(C)C(=O)c1ccc(F)cc1	none
CCOC(=O)N1CCN(C2=C(NS(=O)(=O)c3ccccc3)C(=O)c3ccccc3C2=O)CC1	ASAP1 GAP inh 29, ARFGAP1 inh 33
Nc1nc(/C=C/c2ccc(F)cc2)nc(-c2ccccc2O)n1	none
CCc1cc(C(=O)NNC(=O)CCN2CCN(c3ccccc3)CC2)sc1C	none
Cc1ccc(S(=O)(=O)N(C)[C@H]2C[C@H]3c4cc(-c5ccc6c(c5)OCO6)ccc4CCN3C[C@H]2[C@H](C)O)cc1	none (no result: Neddylation inh, Cardio protect)
C=CCN=c1scc(C)n1/N=C/c1ccc(O)c(O)c1	Cardio protect 65
CCc1nn2c(N3CCOCC3)cc(C)nc2c1-c1ccc(F)cc1	none
COc1ccc(C(=O)c2[nH]c(N)c(C(=O)c3c[nH]c4ccccc34)c2-c2ccc(F)c(OC)c2)cc1	none (no result: Neddylation inh, Cardio protect)
CC(=O)c1ccc(NC(=O)CN2c3cccc4cccc(c34)S2(=O)=O)cc1	Neddylation inh 48 | Neddyl inh conf inactive
COc1ccc(-c2c(C)nn3c(NC4CCCC4)cc(C)nc23)cc1OC	Neddylation inh 47.8 | Neddyl inh conf inactive
COc1cccc(CC(=O)NCC2CCN(C(=O)C(=O)c3cccs3)CC2)c1	none (no result: Neddylation inh, Cardio protect)
O=C(Nc1cc(S(=O)(=O)Nc2ccc(Cl)cc2)ccc1O)c1ccc(S(=O)(=O)N2CCCCCC2)cc1	none
